# Shown are actives, neighbours in structure and some others; about 1.2% of the full set was active somewhere.
# Diaphorase inh = diaphorase inhibition or chemical oxidation counter-screen; diaphorase resazurin-to-resorufin fluorescence, NADH, 16 min; bacterial (C. kluyveri) enzyme, not human; inhibition, % at 20 µM; actives 0.69% (n = 190,000);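 active = primary screen inhibition at 20 µM above a set limit, cut at about 50% in these data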;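 note: plate controls were DMSO with full reaction for no effect and wells lacking NADH for full effect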
#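 Assay system: diaphorase enzyme from Clostridium kluyveri; Input: enzyme working solution with 0.14 U/mL diaphorase; Timing: 16 min at room temperature; Technique: resorufin fluorescence, excitation 544 nm, emission 590 nm; Benchmarks: positive control minus NADH, DMSO neutral control.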
# PfGluPho inh = PfG6PD (Plasmodium falciparum) enzyme inhibition | PfGluPho enzyme, NADPH resazurin-diaphorase fluorescence | inhibition, % at 20 µM | actives 0.78% (n = 350,000);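 active = inhibition reaching at least a set limit at 20 µM in the primary screen, cut at about 59% in these data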;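 note: 0% = DMSO wells with substrate and 100% = DMSO wells lacking glucose-6-phosphate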
# HKDC1 inhibitor = inhibitors of human hexokinase HKDC1 | Q2TB90 | AID 493160 | inhibition, % at 20 µM | actives 0.16% (n = 340,000) | recombinant HKDC1, G6PDH/diaphorase resazurin coupled fluorescence;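 active = inhibition above about 35% when tested at 20 µM, limit read from the data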;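 note: plate controls were DMSO wells with enzyme for no effect and DMSO wells lacking enzyme for full effect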
# Target sequence (Q2TB90 whole entry, looked up): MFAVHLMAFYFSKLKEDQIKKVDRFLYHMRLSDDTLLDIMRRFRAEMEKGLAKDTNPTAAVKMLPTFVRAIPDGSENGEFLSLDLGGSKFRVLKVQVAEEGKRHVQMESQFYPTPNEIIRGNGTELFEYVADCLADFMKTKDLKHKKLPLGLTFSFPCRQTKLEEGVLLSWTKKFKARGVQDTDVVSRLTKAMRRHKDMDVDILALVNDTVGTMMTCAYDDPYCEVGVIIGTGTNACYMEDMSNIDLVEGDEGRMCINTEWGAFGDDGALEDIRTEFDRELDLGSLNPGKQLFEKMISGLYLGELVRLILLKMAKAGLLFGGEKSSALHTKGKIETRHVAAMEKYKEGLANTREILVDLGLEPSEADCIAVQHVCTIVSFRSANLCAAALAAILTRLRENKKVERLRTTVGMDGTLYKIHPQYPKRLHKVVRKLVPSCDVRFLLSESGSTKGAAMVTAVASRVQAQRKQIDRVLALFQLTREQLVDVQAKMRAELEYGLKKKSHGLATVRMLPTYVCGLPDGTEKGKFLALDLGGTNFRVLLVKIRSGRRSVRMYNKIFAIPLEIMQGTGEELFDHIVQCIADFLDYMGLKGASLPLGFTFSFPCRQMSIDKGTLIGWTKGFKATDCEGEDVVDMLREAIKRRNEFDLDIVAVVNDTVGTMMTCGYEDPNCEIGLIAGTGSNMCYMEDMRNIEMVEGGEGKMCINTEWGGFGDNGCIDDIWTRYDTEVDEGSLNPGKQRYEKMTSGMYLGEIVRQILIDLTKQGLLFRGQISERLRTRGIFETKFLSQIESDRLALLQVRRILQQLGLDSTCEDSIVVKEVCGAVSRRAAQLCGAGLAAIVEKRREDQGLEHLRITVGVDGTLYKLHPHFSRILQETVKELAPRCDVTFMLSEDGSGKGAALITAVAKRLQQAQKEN
#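 Material: recombinant HKDC1 hexokinase; Amount: HKDC1 at 5 µg/mL; Medium: Tris pH 8.0 buffer with MgCl2, Tween-20, BSA, BME; Schedule: 90 min reaction incubation at room temperature, dark; Technique: coupled resazurin fluorescence, excitation 525 nm, emission 613 nm.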
# G6PDH counter = L. mesenteroides G6PDH inhibition counter-screen; Purified L. mesenteroides G6PDH, diaphorase/resazurin coupled fluorescence, 45 min; inhibition, % at 5 µM; actives 0.12% (n = 200,000); in the data active = inhibition above about 50%
# PfGluPho conf = confirmation of Plasmodium falciparum G6PD inhibitors. shares compounds with PfGluPho inh. recombinant PfGluPho, NADPH-diaphorase-resazurin fluorescence. inhibition, % at 20 µM. actives 34% (n = 2,400). AID 504753;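 active = inhibition of at least 50% at 20 µM in any single replicate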;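 note: 0% = DMSO with substrate and 100% = DMSO lacking glucose-6-phosphate substrate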
# Diaph ctr 10uM = inhibits diaphorase or oxidizes, flagging false PfG6PD hits; shares compounds with PfGluPho inh; diaphorase-coupled resazurin reduction, fluorescence, NADPH 10 uM; inhibition, % at 20 µM; actives 39% (n = 820); AID 504862;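 active = average inhibition reaching 50% or more with the compound at 20 µM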;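 note: resorufin red fluorescence formed as diaphorase reduces resazurin using NADPH; 0% = DMSO with enzyme and 100% = DMSO without enzyme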
# Diaphorase 30uM = inhibits diaphorase or oxidizes, flagging false PfG6PD hits; shares compounds with PfGluPho inh; Diaphorase/resazurin coupled assay, resorufin fluorescence, 30 uM NADPH; inhibition, % at 20 µM; actives 29% (n = 820);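 active = inhibition averaging 50% or more, tested at 20 µM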;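 note: 0% = DMSO with enzyme and 100% = DMSO wells lacking diaphorase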
# Active calls of the source: *; . = no result given.
SMILES,Diaphorase inh,PfGluPho inh,HKDC1 inhibitor,G6PDH counter,PfGluPho conf,others
COc1cccc(C(=O)/C=C2\Sc3ccccc3N2C)c1,1,82*,-9,-3,41,
O=C1CCN(S(=O)(=O)c2ccccc2)N1,0,9,-8,19,.,
Cc1nn(C(=O)CNS(=O)(=O)c2ccccc2)c(C)c1Sc1ccc(Cl)cc1,14,80*,4,11,20,
CCNC(=O)Nc1cc(S(=O)(=O)Nc2ccc(OC)cc2)ccc1N1CCOCC1,.,-16,-7,.,.,
Cc1cccc(C(=O)Nc2cccc(NC(=O)c3ccccc3)c2)c1,.,5,3,.,.,
COC(=O)c1c(NC(=O)c2ccc([N+](=O)[O-])o2)sc2c1CCN(C(C)C)C2,.,68*,18,.,20,
CN(C(=O)c1ccc(NC(=O)Cc2ccc(NC(=O)C3CCN(S(=O)(=O)c4cccc([N+](=O)[O-])c4)CC3)cc2)cc1)C1CCCC1,.,-3,-1,.,.,
CCOc1ccc(NC(=O)Cn2ncc3ccccc32)cc1,.,-6,-4,.,.,
COc1ccc(-c2cn3c(C)c(C(=O)Nc4ccncc4)sc3n2)cc1,-17,65*,-3,0,19,
O=C1OC2(c3ccccc31)c1ccccc1-c1ccccc12,.,84*,3,.,31,
Cc1noc(C)c1C(=O)Nc1ccc(-c2nnc3n2CCCCC3)cc1,.,-9,2,.,.,
Cc1ccccc1NC(=O)CCC(=O)N/N=C/c1ccc(F)cc1,-2,-17,14,3,.,
c1ccc(OCc2nnc3sc(-c4cccs4)nn23)cc1,7,86*,-8,5,34,
CCOc1cc(NCc2ccccc2)c2ncn(C(C)C)c2c1,.,66*,14,.,48*,Diaph ctr 10uM=8;Diaphorase 30uM=-3
CC(Oc1cccnc1[N+](=O)[O-])C(=O)Nc1ccc(Cl)cn1 (centres undefined),.,7,3,.,.,
CC(=O)c1cccc(OCC(=O)c2cc(C)n(-c3cc(C)on3)c2C)c1,9,117*,3,5,62*,Diaph ctr 10uM=62*;Diaphorase 30uM=55*
CCOC(=O)c1sc(=S)n(-c2ccc(C)cc2)c1N,4,67*,-5,10,32,
CNC(=O)c1cc(Nc2nnc(-c3ccc(C)c(S(N)(=O)=O)c3)c3ccccc23)ccc1OC,.,12,2,.,.,
CC(=NNC(=S)N1CC2CCC(CC2)C1)c1ccccn1,.,22,.,.,.,
Clc1cccc(Cl)c1CNc1ccc(N2CCCC2)cc1,76*,96*,9,14,55*,Diaph ctr 10uM=-1;Diaphorase 30uM=-2
O=C(NCCCNC(=O)c1cnccn1)c1cccc(Cl)c1,.,7,-1,.,.,
CN(C)C(CNc1ncnc2ccccc12)c1c(F)cccc1Cl (centres undefined),.,16,-5,.,.,
Cc1ccc(NC(=O)c2cc(C)n(-c3cccc(C)c3)c2C)cc1,20,82*,-8,-12,32,
O=C(CCSCCC(=O)NN=Cc1cccc(Cl)c1)NN=Cc1cccc(Cl)c1,.,86*,18,.,88*,Diaph ctr 10uM=79*;Diaphorase 30uM=66*
COc1ccc(Br)c(OC)c1C(=O)NC(=O)Nc1nc(C)cc(C)n1,.,106*,-3,.,74*,Diaph ctr 10uM=68*;Diaphorase 30uM=65*
SMILES,Diaphorase inh,PfGluPho inh,HKDC1 inhibitor,G6PDH counter,PfGluPho conf,others
CC(S(=O)(=O)c1ccccc1)S(=O)(=O)c1ccccc1,.,1,.,.,.,
CC1(C)CC(=O)C2=C(C1)NC(=S)C(C#N)C21CCCCC1 (centres undefined),.,76*,2,.,18,
O=C(CCCSc1ccccc1)Nc1nc(-c2ccco2)c(-c2ccco2)s1,37,29,23,-6,.,
CC(=O)OCC(=O)C1(O)CCC2C3CC(F)C4=CC(=O)CCC4(C)C3C(O)CC21C (centres undefined),.,4,-9,.,.,
COc1ccc(C)cc1NC(=O)Cn1c(=O)oc2ccccc21,.,0,-8,.,.,
Cc1cc(C(=O)CSc2nnc(-c3ccco3)o2)c(C)n1Cc1ccco1,12,18,1,0,.,
CC(=O)N(CC#CCN(C(C)=O)c1ccccc1)c1ccccc1,.,-5,.,.,.,
COc1ccc(OC2C(=O)N(c3ccc(C)c(C)c3)C2c2ccc(OC)c(OC)c2)cc1 (centres undefined),22,97*,1,-20,28,
COc1ccc(CN2CCN(S(=O)(=O)c3ccc(NC(C)=O)cc3)CC2)cc1OC,12,7,-7,8,.,
CC(=O)Nc1ccc(-c2cc(N)n(-c3ccccc3)n2)cc1,.,7,2,.,.,
Nc1nc(SCc2ccccc2)c2ncn(CCO)c2n1,.,-5,-2,.,.,
c1ccc(CSc2nc3ncccn3n2)cc1,.,7,-1,.,.,
COc1cccc(-c2[nH]nc3c2C(c2ccsc2)C(C#N)=C(N)O3)c1 (centres undefined),42,61*,15,2,34,
O=S1(=O)N(Cc2ccccc2F)CCCN1Cc1c(F)cccc1Cl,.,5,1,.,.,
COc1cc(CNc2ccc(N3CCCC3)cc2)ccc1OCc1ccccc1F,38,97*,3,5,59*,Diaph ctr 10uM=10;Diaphorase 30uM=6
Cc1ccc(OCCn2cc(C=O)c3ccccc32)cc1,.,12,-2,.,.,
CCOC(=O)CNc1c(-c2ccc(OC)cc2)nc2ccc(Cl)cn12,11,74*,-2,4,26,
O=C(Nc1ccc(Br)cc1)c1cc2ccccn2n1,.,71*,-5,.,29,
CCN1CCCC1CNC(=O)c1ccc2c(c1)NC(=O)/C(=C\c1ccc(C)cc1)S2 (centres undefined),.,117*,2,.,104*,Diaph ctr 10uM=-12;Diaphorase 30uM=-3
CC(=NNC(=S)Nc1ccc(C)cc1)c1ccccn1,.,29,-39,.,.,
COc1ccc(C2(OC)Oc3cc(OC)ccc3C(=O)C2(O)OC)cc1 (centres undefined),.,1,9,.,.,
COc1ccc(CCn2c(NN=C(C)C)nc3c2c(=O)[nH]c(=O)n3C)cc1,.,118*,10,.,51*,Diaph ctr 10uM=-1;Diaphorase 30uM=-7
O=C(COC(=O)Cn1cnc2ccccc21)Nc1ccc(F)c(F)c1,.,0,-5,.,.,
Cc1ccc2nc(/C(C#N)=C/c3ccc(-c4ccccc4C(=O)O)o3)[nH]c2c1,.,4,6,.,.,
COC(=O)CSc1ncnc2c1sc1nc(-c3ccco3)c3c(c12)CC(C)(C)OC3,17,.,.,14,.,
O=c1ccn(-c2cccc(C(F)(F)F)c2)nc1-c1ccn(-c2cccc(Cl)c2)n1,19,87*,1,2,67*,Diaph ctr 10uM=61*;Diaphorase 30uM=57*
CC(C)n1c(=S)[nH]c2c1c(=O)[nH]c(=O)n2C,23,67*,-4,3,33,
CCOC(=O)CSc1nc2c(sc(=S)n2-c2ccc(OCC)cc2)c(=O)[nH]1,48,-9,-6,5,.,
Cc1ccc(N2C(=O)C3CCCN3C2=S)cc1C (centres undefined),.,-18,-9,.,.,
O=C(CCCSc1ccc(Cl)cc1)Nc1cc(S(=O)(=O)N2CCOCC2)ccc1O,.,74*,-7,.,25,

# Bioassay records from PubChem BioAssay.
